Test results from BindingDB's records for doi:10.1021/jm950541c (Georgia Institute of Technology, 1996).

target: T1, Calpain-2 catalytic subunit (Homo sapiens, UniProt P17655); assay: Compound was evaluated for the inhibition of Cysteine protease Calpain 2
T1 sequence (P17655 whole entry): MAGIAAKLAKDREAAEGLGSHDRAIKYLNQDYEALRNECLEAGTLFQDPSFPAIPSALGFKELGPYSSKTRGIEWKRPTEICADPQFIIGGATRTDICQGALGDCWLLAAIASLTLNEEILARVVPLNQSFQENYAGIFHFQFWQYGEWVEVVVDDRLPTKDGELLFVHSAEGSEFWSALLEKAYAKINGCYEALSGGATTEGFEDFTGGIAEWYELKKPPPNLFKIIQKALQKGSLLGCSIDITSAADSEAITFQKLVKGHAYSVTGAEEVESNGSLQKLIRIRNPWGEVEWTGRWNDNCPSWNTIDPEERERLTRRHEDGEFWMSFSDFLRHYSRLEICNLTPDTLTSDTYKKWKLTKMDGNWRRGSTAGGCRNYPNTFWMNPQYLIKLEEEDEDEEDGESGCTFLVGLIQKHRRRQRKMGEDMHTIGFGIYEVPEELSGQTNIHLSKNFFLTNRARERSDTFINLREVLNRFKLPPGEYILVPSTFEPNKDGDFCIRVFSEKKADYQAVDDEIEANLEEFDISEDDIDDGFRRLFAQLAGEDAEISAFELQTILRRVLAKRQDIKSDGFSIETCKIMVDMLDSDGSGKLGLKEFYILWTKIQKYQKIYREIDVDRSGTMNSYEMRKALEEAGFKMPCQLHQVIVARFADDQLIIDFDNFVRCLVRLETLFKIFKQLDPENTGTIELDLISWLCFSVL
Procedure, shortened: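 Calpain assay in 25 mM Tris, pH 8.0, with 10 mM CaCl₂ and 5% DMSO. Suc-Leu-AMC hydrolysis was read as initial velocity (t = 30-60 s) after a 30 s delay, at room temperature. Five or more inhibitor concentrations (not above 2 × K_obs) were used at two fixed substrate levels. Ki came from Dixon plots (1/v vs I) averaged over triplicates.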

Row | SMILES | Ki [nM]
1 | CCNC(=O)C(=O)C(CC)NC(=O)C(CC(C)C)NC(=O)c1ccco1 (centres undefined) [Furan-2-carboxylic acid [1-(1-ethylaminooxalyl-propylcarbamoyl)-3-methyl-butyl]-amide] | 580
2 | CCNC(=O)C(=O)C(CC)NC(=O)C(CC(C)C)NC(=O)N1CCOCC1 (centres undefined) [Morpholine-4-carboxylic acid [1-(1-ethylaminooxalyl-propylcarbamoyl)-3-methyl-butyl]-amide] | 9900
3 | CCNC(=O)C(=O)C(CC)NC(=O)C(CC(C)C)NC(=O)c1cccnc1 (centres undefined) [N-[1-(1-Ethylaminooxalyl-propylcarbamoyl)-3-methyl-butyl]-nicotinamide] | 830
4 | CCNC(=O)C(=O)C(CC)NC(=O)C(CC(C)C)NC(=O)c1cnccn1 (centres undefined) [Pyrazine-2-carboxylic acid [1-(1-ethylaminooxalyl-propylcarbamoyl)-3-methyl-butyl]-amide] | 480
5 | CCNC(=O)C(=O)C(CC)NC(=O)C(CC(C)C)NC(=O)c1ccc2ccccc2n1 (centres undefined) [Quinoline-2-carboxylic acid [1-(1-ethylaminooxalyl-propylcarbamoyl)-3-methyl-butyl]-amide] | 300
6 | CC(C)CC(NC(=O)OCc1ccccc1)C(=O)NC(Cc1ccccc1)C(=O)C(=O)NCC(O)c1cccc(Oc2cccc(C(F)(F)F)c2)c1 (centres undefined) [[1-(1-Benzyl-2-{2-hydroxy-2-[3-(3-trifluoromethyl-phenoxy)-phenyl]-ethylcarbamoyl}-2-oxo-ethylcarbamoyl)-3-methyl-butyl]-carbamic acid benzyl ester] | 450
7 | CCC(NC(=O)C(CC(C)C)NC(=O)OCc1ccccc1)C(=O)C(=O)NCc1ccccc1 (centres undefined) [[1-(1-Benzylaminooxalyl-propylcarbamoyl)-3-methyl-butyl]-carbamic acid benzyl ester] | 350

The next molecules have a lower Ki than those just listed; values first:

Row | Ki [nM] | SMILES
8 | 290 | CCC(NC(=O)C(CC(C)C)NC(=O)OCc1ccccc1)C(=O)C(=O)NCC(O)c1ccc(Oc2ccccc2)cc1 (centres undefined) [(1-{1-[2-Hydroxy-2-(4-phenoxy-phenyl)-ethylaminooxalyl]-propylcarbamoyl}-3-methyl-butyl)-carbamic acid benzyl ester]
9 | 280 | CCC(NC(=O)C(CC(C)C)NC(=O)OCc1ccccc1)C(=O)C(=O)NCC(O)c1cccc(Oc2cccc(C(F)(F)F)c2)c1 (centres undefined) [[1-(1-{2-Hydroxy-2-[3-(3-trifluoromethyl-phenoxy)-phenyl]-ethylaminooxalyl}-propylcarbamoyl)-3-methyl-butyl]-carbamic acid benzyl ester]
10 | 160 | CC(C)CC(NC(=O)OCc1ccccc1)C(=O)NC(Cc1ccccc1)C(=O)C(=O)NCCNC(=O)CCCC[C@@H]1SC[C@@H]2NC(=O)N[C@@H]21 (stereo partly drawn) [[1-(1-Benzyl-2-oxo-2-{2-[5-((3aR,6S,6aS)-2-oxo-hexahydro-thieno[3,4-d]imidazol-6-yl)-pentanoylamino]-ethylcarbamoyl}-ethylcarbamoyl)-3-methyl-butyl]-carbamic acid benzyl ester]
11 | 150 | CNC(=O)C(=O)C(Cc1ccccc1)NC(=O)C(CC(C)C)NC(=O)OCc1ccccc1 (centres undefined) [[1-(1-Benzyl-2-methylcarbamoyl-2-oxo-ethylcarbamoyl)-3-methyl-butyl]-carbamic acid benzyl ester]
12 | 120 | CC(C)CC(NC(=O)OCc1ccccc1)C(=O)NC(Cc1ccccc1)C(=O)C(=O)NCC(O)c1cccc(Oc2ccc(Cl)c(Cl)c2)c1 (centres undefined) [[1-(1-Benzyl-2-{2-[3-(3,4-dichloro-phenoxy)-phenyl]-2-hydroxy-ethylcarbamoyl}-2-oxo-ethylcarbamoyl)-3-methyl-butyl]-carbamic acid benzyl ester]
13 | 110 | CCNC(=O)C(=O)C(CC)NC(=O)C(CC(C)C)NC(=O)c1nccc2ccccc12 (centres undefined) [Isoquinoline-1-carboxylic acid [1-(1-ethylaminooxalyl-propylcarbamoyl)-3-methyl-butyl]-amide]
14 | 76 | CCC(NC(=O)C(CC(C)C)NC(=O)OCc1ccccc1)C(=O)C(=O)NCCc1cccn1C (centres undefined) [(3-Methyl-1-{1-[2-(1-methyl-1H-pyrrol-2-yl)-ethylaminooxalyl]-propylcarbamoyl}-butyl)-carbamic acid benzyl ester]
